Assay results as given in ChEMBL document CHEMBL4715734, “Discovery of the Potent and Selective M1 PAM-Agonist N-[(3R,4S)-3-Hydroxytetrahydro-2H-pyran-4-yl]-5-methyl-4-[4-(1,3-thiazol-4-yl)benzyl]pyridine-2-carboxamide (PF-06767832): Evaluation of Efficacy and Cholinergic Side Effects” (J Med Chem, 2016).
Activity calls are given as the source filed them. The rule behind the calls is not given here.

Tests used:
[1] = Toxicity in dog assessed as induction of soft stool at 45 mg/kg, po using spray-dried dispersion formulation measured after 45 mins; type: organism-based, Canis lupus familiaris; settings: in vivo, 0.75 h
[2] = fCmax in dog at 15 mg/kg, po using spray-dried dispersion formulation; type: ADME, organism-based, Canis lupus familiaris; settings: in vivo
[3] = fCmax in dog at 5 mg/kg, po using spray-dried dispersion formulation; type: ADME, organism-based, Canis lupus familiaris; settings: in vivo
[4] = fCmax in dog at 1 mg/kg, po measured after 4 hrs using spray-dried dispersion formulation; type: ADME, organism-based, Canis lupus familiaris; settings: in vivo
In short: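 Dogs from the crossover cardiovascular telemetry study (N=4), dosed orally at 0.3, 1 and 3 mg/kg; unbound Cmax extrapolated from 4 h post-dose in-life plasma samples.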

[5] = fCmax in rat at 30 mg/kg, po administered for 14 days; type: ADME, organism-based; settings: in vivo, 336 h, time 14 day
In short: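 2-week repeat oral dosing in rats, 0.5% methylcellulose formulation; N=4/sex/dose; doses 3, 10, 30 (males)/15 (females) mg/kg; unbound exposures reported per dose and sex.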

[6] = tested on: Rattus norvegicus; test: Reversal of amphetamine-induced prepulse inhibition in Sprague-Dawley rat at 1 mg/kg, sc administered 30 min before testing followed by administration of amphetamine 15 mins prior to testing; type: functional, organism-based
In short: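 In rats with amphetamine-disrupted prepulse inhibition, the compound was dosed sc as a suspension in 0.5% methylcellulose in water. Startle reflex and PPI alone were also assessed, and the analysis used the collapsed data set. Plasma and brain levels were taken from randomly chosen animals (N=2/dose) at the end of the study (1.67 h).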

[7] = Unbound brain concentration in amphetamine-induced C57BL/6J mouse model of hyperlocomotion at 0.32 mg/kg, sc measured after 1 hr; type: ADME, organism-based; settings: in vivo
In short: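 Satellite PK animals from the mouse aLMA study, N=2/dose. Dosed subcutaneously with a solution in 5/15/80 DMSO/Solutol/water. Plasma and brain were sampled at T = 1 h.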

[8] = molecular target: Muscarinic acetylcholine receptor M3 (Homo sapiens, UniProt P20309); test: Positive allosteric modulation of muscarinic M3 receptor (unknown origin) assessed as increase in ACh-induced displacement of [3H]-NMS from M2 receptor
Chain of Muscarinic acetylcholine receptor M3 (P20309 whole entry): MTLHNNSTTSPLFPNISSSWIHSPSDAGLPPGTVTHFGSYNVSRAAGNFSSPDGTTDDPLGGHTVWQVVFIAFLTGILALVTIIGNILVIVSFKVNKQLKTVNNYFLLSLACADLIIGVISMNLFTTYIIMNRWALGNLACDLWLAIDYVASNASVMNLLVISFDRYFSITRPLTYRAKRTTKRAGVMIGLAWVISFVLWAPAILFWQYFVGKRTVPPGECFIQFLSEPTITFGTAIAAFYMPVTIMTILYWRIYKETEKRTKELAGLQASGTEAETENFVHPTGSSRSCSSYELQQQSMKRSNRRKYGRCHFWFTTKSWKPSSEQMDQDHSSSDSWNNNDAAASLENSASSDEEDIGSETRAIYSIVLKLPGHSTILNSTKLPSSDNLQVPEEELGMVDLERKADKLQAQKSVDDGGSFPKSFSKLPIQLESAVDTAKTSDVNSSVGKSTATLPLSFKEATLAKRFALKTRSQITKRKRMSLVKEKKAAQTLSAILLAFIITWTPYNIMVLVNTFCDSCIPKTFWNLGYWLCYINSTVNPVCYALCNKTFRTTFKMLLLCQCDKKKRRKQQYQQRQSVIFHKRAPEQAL
In short: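 Cell lines expressing M2 or M3 were used for [3H]NMS binding. Inhibition of binding by ACh was measured in the presence of fixed compound concentrations of 10, 3, 1, 0.3, 0.1 and 0 µM.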

[9] = Partial agonist activity at muscarinic M2/M3 receptor in Hartley guinea pig ileum assessed as stimulation of contraction relative to carbachol; type: tissue-based, Cavia porcellus
In short: (§1)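 Agonist mode used a guinea pig ileum tissue bath with the compound applied alone. Concentration–response curves were run with or without the non-selective muscarinic antagonist atropine. Contraction was expressed relative to the maximal carbachol response.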

[10] = molecular target: T1, Muscarinic acetylcholine receptor M4 (Homo sapiens, UniProt P08173); test: Agonist activity at human recombinant muscarinic M4 receptor stably expressed in HEK cells assessed as increase in cAMP accumulation up to 10 uM measured after 10 mins by GloSensor cAMP Assay; type: cell-based
T1 sequence (P08173 whole entry): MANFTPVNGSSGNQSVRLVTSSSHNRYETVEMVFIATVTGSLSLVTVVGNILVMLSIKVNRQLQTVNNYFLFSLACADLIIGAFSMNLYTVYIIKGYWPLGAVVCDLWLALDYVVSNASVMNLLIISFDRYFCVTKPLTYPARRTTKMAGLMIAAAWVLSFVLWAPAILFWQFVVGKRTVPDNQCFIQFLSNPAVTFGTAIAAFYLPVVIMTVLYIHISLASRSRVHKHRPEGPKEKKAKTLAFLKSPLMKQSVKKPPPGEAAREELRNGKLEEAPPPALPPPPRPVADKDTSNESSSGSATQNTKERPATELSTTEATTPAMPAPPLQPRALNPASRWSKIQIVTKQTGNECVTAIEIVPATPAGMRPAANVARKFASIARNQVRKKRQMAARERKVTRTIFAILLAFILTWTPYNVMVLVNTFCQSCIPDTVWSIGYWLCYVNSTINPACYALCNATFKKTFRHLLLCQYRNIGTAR

[11] = molecular target: T2, Muscarinic acetylcholine receptor M1 (Homo sapiens, UniProt P11229); test: Agonist activity at muscarinic M1 receptor (unknown origin) expressed in CHO cells assessed as accumulation of inositol phosphate measured after 30 mins by HTRF assay; type: functional, cell-based
T2 sequence (P11229 whole entry): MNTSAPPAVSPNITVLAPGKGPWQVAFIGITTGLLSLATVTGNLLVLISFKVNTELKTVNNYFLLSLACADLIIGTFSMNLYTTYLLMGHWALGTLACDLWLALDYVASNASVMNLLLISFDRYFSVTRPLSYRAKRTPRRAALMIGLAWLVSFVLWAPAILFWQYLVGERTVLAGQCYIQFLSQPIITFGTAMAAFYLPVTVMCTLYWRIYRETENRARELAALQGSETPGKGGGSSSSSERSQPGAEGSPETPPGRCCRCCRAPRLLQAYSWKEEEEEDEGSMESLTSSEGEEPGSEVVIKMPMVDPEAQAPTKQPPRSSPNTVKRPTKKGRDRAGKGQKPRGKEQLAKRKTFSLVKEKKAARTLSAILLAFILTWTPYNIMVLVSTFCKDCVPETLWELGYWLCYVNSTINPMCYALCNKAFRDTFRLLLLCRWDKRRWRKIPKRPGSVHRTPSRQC

[12] = Half-life in rat at 0.5 mg/kg, po or 1 mg/kg, iv; type: ADME, organism-based; settings: in vivo
[13] = Toxicity in rat at 3 mg/kg, po administered for 14 days; type: organism-based; settings: in vivo, 336 h, time 14 day
In short: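 Two-week repeat-dose toxicity study in rats. Oral dosing in 0.5% methylcellulose at 3, 10, 30 (males)/15 (females) mg/kg, N=4/sex/dose. Food intake, body weight gain and histopathology were assessed.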

[14] = Partial agonist activity at muscarinic M2/M3 receptor in Hartley guinea pig ileum assessed as stimulation of contraction in presence of mAChR antagonist atropine; type: tissue-based, Cavia porcellus; in short: as §1
[15] = molecular target: T3, Muscarinic acetylcholine receptor M5 (Homo sapiens, UniProt P08912); test: Positive allosteric modulation of human recombinant muscarinic M5 receptor stably expressed in CHO cells assessed as increase in Ach-induced accumulation of intracellular calcium level upto 10 uM incubated for 10 mins followed by addition of Ach at EC20 concentration by Fluo-8AM dye based FLIPR TETRA method
T3 sequence (P08912 whole entry): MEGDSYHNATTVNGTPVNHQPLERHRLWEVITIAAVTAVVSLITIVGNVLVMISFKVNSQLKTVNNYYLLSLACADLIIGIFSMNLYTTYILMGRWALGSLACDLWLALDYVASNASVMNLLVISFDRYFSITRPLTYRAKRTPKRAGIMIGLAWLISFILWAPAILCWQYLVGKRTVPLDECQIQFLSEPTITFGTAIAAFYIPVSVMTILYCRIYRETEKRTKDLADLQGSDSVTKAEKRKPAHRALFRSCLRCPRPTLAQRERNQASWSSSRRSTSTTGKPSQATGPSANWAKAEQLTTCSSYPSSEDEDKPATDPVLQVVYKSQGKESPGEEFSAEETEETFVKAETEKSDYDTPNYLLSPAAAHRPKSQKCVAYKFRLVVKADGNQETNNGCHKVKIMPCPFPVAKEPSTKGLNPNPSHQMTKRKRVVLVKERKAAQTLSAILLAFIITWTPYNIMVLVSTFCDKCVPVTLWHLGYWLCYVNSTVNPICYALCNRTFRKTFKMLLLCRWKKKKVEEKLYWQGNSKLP

fCmax [2]: 1050 nM
fCmax [3]: 659 nM
fCmax [4]: 169 nM
fCmax [5]: 1221 nM
Drug uptake(free) [7]: 6.38 nM
Activity [8]: Not Active
Emax [9]: 77%
Activity [10]: Not Active
EC50 [11]: ≥ 9.2 µM
half-life [12]: 335 min
Activity [14]: Not Active
Activity [15]: Not Active
SMILES: Cc1cnc(C(=O)N[C@H]2CCOC[C@@H]2O)cc1Cc1ccc(-c2cscn2)cc1
Activity [1]: Toxic
Activity [6]: Active
Activity [13]: Non-Toxic
